Compound activity from PubChem.
LEDGF integ inh – blocks HIV-1 LEDGF/p75-dependent DNA integration; TR-FRET IN-LEDGF/p75 DNA integration, Eu/Cy5; inhibition, % at 3.7 µM; hit rate 0.64% among 370,000; AID 743269;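 active means inhibition above the screen-wide mean plus 3 SD, cut at about 13% in these data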;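 further: signal is the Cy5 over europium emission ratio at 671 and 618 nm; 0% = plate median of compound wells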
Rin1 Abl inh – blocks binding of human Rin1 to Abl; P00519+Q13671; TR-FRET Rin1/Abl binding, biochemical; inhibition, % at 7.35 µM; hit rate 0.4% among 360,000; AID 588664; in the data active means inhibition above about 5%, passing the limit was not always enough
TDP2 inh – TDP2 (human) inhibition, absorbance primary screen. inhibition, % at 12.8 µM. recombinant TDP2, T5PNP hydrolysis, p-nitrophenol absorbance 415 nm. hit rate 0.34% among 370,000. AID 720702. O95551;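 active means inhibition above the mean of all tested compounds plus 3 SD, set per campaign, cut at about 25% in these data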;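 further: 0% = DMSO with enzyme and 100% = buffer with substrate but no TDP2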
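Assay system: recombinant human TDP2 / Reagent: T5PNP substrate at 5 mM, a TopII-DNA adduct mimic / Measured by: epi absorbance from released p-nitrophenol / Evaluation: % inhibition relative to enzyme-containing and enzyme-free wells / Control set: enzyme-free and DMSO wells / Replicates: each compound tested once, singlicate / Schedule: enzyme reaction with compound for 2 h at 37 °C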
UHRF1 MBD2 ctr – blocks human UHRF1 binding to methylated DNA. hit rate 0.75% among 370,000. inhibition, % at 4.4 µM. Q96T88. UHRF1 binding to methylated oligo, TR-FRET;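 further: UHRF1 SRA domain binding a hemimethylated CpG hairpin DNA probe; 0% = median of test compound wells and 100% = reference inhibitor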
MBD2 DNA inh – inhibitors of human MBD2 binding to methylated oligonucleotide; Q9UBB5; TR-FRET; inhibition, % at 4.4 µM; hit rate 0.31% among 370,000; in the data active means inhibition above about 13%
UHRF1 DNA bind – UHRF1 methyl-oligo binding inhibition as MBD2 counter-screen. UHRF1 binding to methylated oligonucleotide, TR-FRET. inhibition, % at 4.4 µM. hit rate 25% among 1,000. shares compounds with MBD2 DNA inh;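 further: UHRF1 SRA domain binding a labeled hemimethylated CpG hairpin DNA; 0% = vehicle only and 100% = reference inhibitor with vehicle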
MBD2 confirm – MBD2-DBD methyl-DNA binding inhibition, TR-FRET confirmation | TR-FRET MBD2-DBD binding to methylated oligonucleotide | shares compounds with MBD2 DNA inh | hit rate 26% among 1,000 | inhibition, % at 4.4 µM | AID 720531; in the data active means inhibition above about 14%
Numbers without * were called inactive; x = not tested or not shown. Rows were chosen to be rich in hits. Some 1.9% of all compounds tested hit in one or more screens of this group. Unless noted, no stated cut-off is given here; in the data, active means inhibition above about 21%; inactive means the rest.

SMILES | LEDGF integ inh | Rin1 Abl inh | TDP2 inh | UHRF1 MBD2 ctr | MBD2 DNA inh | UHRF1 DNA bind | MBD2 confirm
O=C1CN=C(Nc2ccccc2)N1Cc1cccs1 | 2 | 0 | -1 | -1 | 35* | 3 | 2
CCOc1ccc(NC(=O)COC(=O)c2cc(S(=O)(=O)N3CCCC3)ccc2C)cc1 | 1 | 0 | -18 | 2 | 3 | x | x
CCCCn1c(N)c(N(CC(C)C)C(=O)C(C)SCc2nc3sc(C)c(C)c3c(=O)[nH]2)c(=O)[nH]c1=O (configuration not stated) | -2 | -1 | -6 | 0 | 20* | 6 | 0
CCCCCCn1c(=O)n2n(c1=O)[C@@H]1CN(S(=O)(=O)c3ccc(C)cc3)C[C@]1(O)[C@@H](OC(=O)Nc1c(C)noc1C)C2 | 4 | -3 | 5 | 0 | -2 | x | x
Cc1ccccc1OCC(=O)NS(=O)(=O)c1ccc(Cl)cc1 | 0 | 2 | 5 | -2 | 14* | 3 | 2
CCCCNC(=O)Cn1c(-c2ccc(OC)cc2)noc1=O | -4 | 1 | 2 | 13 | 14* | -1 | 2
CN(CCc1ccccc1)C(=O)c1ccc(NC(=O)Cc2ccc(NC(=O)C3CCCN(C(=O)C4CCCCC4)C3)cc2)cc1 (configuration not stated) | 3 | -4 | 10 | -1 | -1 | x | x
[C-]#[N+][C@]12C(=O)[C@H](C=C(Cl)[C@@]1(C)C=C)C(C)(C)[C@H]1C(=O)N(C)c3cccc2c31 | -29 | x | -9 | -17 | -3 | x | x
O=C(O)CC(NC(=O)COc1ccc(Cl)cc1Cl)C(=O)O (configuration not stated) | -2 | 1 | -12 | 1 | 26* | 5 | 2
CN(C)CCNc1ccc(CO)c2sc3ccc(O)cc3c(=O)c12 | -4 | -20 | -8 | -12 | 16* | 12 | 27*
COc1ccc(S[C@]2(C(=O)N3CCN(c4ncccn4)CC3)CC(=O)N(P(=O)(OC)OC)[C@@H]2c2ccc(OC)cc2)cc1 | 6 | x | 9 | 2 | 1 | x | x
CN1CCCN(C(=O)C2CCC(C(=O)N3CCCN(C)CC3)CC2)CC1 (configuration not stated) | -4 | 0 | 5 | 0 | -1 | x | x
Cc1ccc(C)c(NC(=O)Cn2nc(C)c3ccccc3c2=O)c1 | 2 | 4 | -10 | 2 | 17* | 9 | 3
CC(C)C[C@H]1COc2cc(Br)ccc2S(=O)(=O)N1Cc1cn(Cc2ccc(C(F)(F)F)cc2)nn1 | 1 | x | 5 | 1 | -6 | x | x
COc1ccc(-c2ccc(C(=O)Nc3cccc(N(C)C)c3)c3occc23)c(C)c1 | 0 | 4 | -6 | 2 | 6 | x | x
Nc1nonc1C(=O)N/N=C/c1ccc(Br)o1 | 0 | 0 | -2 | -1 | 1 | x | x
CCOc1cccc(CN2CCCC(CNC(=O)c3cccc(OC)c3OC)C2)c1 (configuration not stated) | 2 | -6 | -11 | 5 | 16* | 6 | 1
COC(=O)C1=C(C)N(Cc2ccccc2C(F)(F)F)C(=NCc2ccc(OC)cc2)NC1c1ccc(C(F)(F)F)cc1 (configuration not stated) | 1 | x | 0 | 1 | -1 | x | x
CCc1cccc(NC(=O)CNC(=O)N2CC(=O)Nc3ccccc32)c1 | 1 | 0 | -6 | 0 | 14* | 4 | 3
O=C(CSc1nnc(SCc2ccc(Cl)cc2)s1)N1CCN(C(=O)c2ccco2)CC1 | 0 | -2 | -6 | 4 | 3 | x | x
COC(=O)[C@]12C[C@H](CC(=O)NCCCCc3ccccc3)C(=O)N(Cc3ccccc3)C1=C[C@H](C(C)C)O[C@@H]2C1CC1 | 6 | x | -17 | 2 | -2 | x | x
CN1Cc2nnn(CC3CCCCC3)c2-c2ccccc2S1(=O)=O | 4 | x | -9 | 2 | 1 | x | x
Cc1[nH]c(C)c(S(=O)(=O)N(Cc2ccccc2)C(C)(C)C)c1C(=O)N1CCCC1 | 0 | -2 | 10 | 2 | -3 | x | x
O=C1CCCN1CC(O)CS(=O)(=O)Cc1ccc(Cl)c(Cl)c1 (configuration not stated) | -1 | -1 | -17 | 4 | 16* | 7 | 3
O=C(CSc1nnc(-c2cccnc2)n1-c1ccc(Cl)cc1)Nc1ccccc1-c1ccccc1 | -1 | x | -5 | 1 | -1 | x | x
Cc1cc(C)nc(NC(=S)N2CCN(c3ccc(Cl)c(Cl)c3)CC2)c1 | 4 | x | 7 | -1 | 3 | x | x
CC(C)C[C@@H](CN)NC(=O)c1nc[nH]c1C(=O)N[C@@H](C)C(=O)CNC[C@H](C)NC(=O)c1nc[nH]c1C(=O)N[C@@H](CC(=O)O)C(=O)O | -2 | 0 | -3 | 15 | 7 | x | x
O=C(COC(=O)c1c2c(nc3ccccc13)/C(=C/c1ccco1)CC2)NC1CCCC1 | 39* | 1 | 0 | 45* | 14* | 43* | 32*
